Values after ≈ are worked out from the molar mass of the structure shown.
Legend:
Assay type in all cases: functional
Staphylococcus aureus [1] = assay: Antibacterial activity against Staphylococcus aureus ATCC 33592 by micro-broth dilution method
Method in brief: (§1)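 MIC taken as the lowest concentration giving 90% inhibition of bacterial growth. Determined by microbroth dilution following National Committee (NCCLS) guidance, with each value determined in triplicate.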

Enterococcus faecium = assay: Antibacterial activity against vancomycin-resistant Enterococcus faecium ATCC 700221 by microbroth dilution method
Method in brief: (§2)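 Microbroth dilution run per National Committee guidelines; MIC taken as the concentration giving 90% inhibition of bacterial growth. Tested within a broader panel of susceptible and resistant Gram-positive strains. Reported values come from triplicate determinations.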

Staphylococcus aureus [2] = assay: Antibacterial activity against methicillin-resistant Staphylococcus aureus ATCC 700699 by micro-broth dilution method; method in brief: as §2
Bacillus subtilis = assay: Antibacterial activity against Bacillus subtilis ATCC 6633 by micro-broth dilution method; method in brief: as §1
Staphylococcus aureus [3] = assay: Antibacterial activity against Staphylococcus aureus ATCC 33591 by micro-broth dilution method; method in brief: as §1
Enterococcus faecalis [4] = assay: Antibacterial activity against Enterococcus faecalis ATCC 14506 by microbroth dilution method; method in brief: as §1
Klebsiella pneumoniae = assay: Antibacterial activity against Klebsiella pneumoniae ATCC 10031 by micro-broth dilution method; method in brief: as §1
Staphylococcus aureus [5] = assay: Antibacterial activity against Staphylococcus aureus ATCC 25923 by micro-broth dilution method; method in brief: as §1
Staphylococcus aureus [6] = assay: Antibacterial activity against linezolid-resistant Staphylococcus aureus NRS 119 by microbroth dilution method; method in brief: as §2
Enterococcus faecalis [7] = assay: Antibacterial activity against vancomycin-resistant Enterococcus faecalis ATCC 700802 by micro-broth dilution method; method in brief: as §2
Streptococcus pneumoniae = assay: Antibacterial activity against penicillin-resistant Streptococcus pneumoniae ATCC 700904 by micro-broth dilution method; method in brief: as §2
[8] = test system: Staphylococcus epidermidis; assay: Antibacterial activity against Staphylococcus epidermidis ATCC 12228 by micro-broth dilution method; method in brief: as §1
Pseudomonas aeruginosa = assay: Antibacterial activity against Pseudomonas aeruginosa ATCC 27853 by micro-broth dilution method; method in brief: as §1
Enterococcus faecalis [9] = assay: Antibacterial activity against Enterococcus faecalis ATCC 29212 by micro-broth dilution method; method in brief: as §1
Escherichia coli = assay: Antibacterial activity against Escherichia coli ATCC 25922 by micro-broth dilution method; method in brief: as §1
Staphylococcus aureus [10] = assay: Antibacterial activity against Staphylococcus aureus ATCC 29213 by micro-broth dilution method; method in brief: as §1

`Nc1c(F)c(N2CCc3sccc3C2)c(F)c2c1c(=O)c(C(=O)O)cn2C1CC1` was tested, and the MIC (Staphylococcus aureus [1]) was 4 µg/mL (≈ 9.58 µM), the MIC (Enterococcus faecium) was > 16 µg/mL and the MIC (Staphylococcus aureus [2]) was > 16 µg/mL. For the same compound, the MIC (Bacillus subtilis) was ≤ 0.12 µg/mL, the MIC (Staphylococcus aureus [3]) was 4 µg/mL (≈ 9.58 µM) and the MIC (Enterococcus faecalis [4]) was > 16 µg/mL. The MIC (Klebsiella pneumoniae) was 4 µg/mL (≈ 9.58 µM), the MIC (Staphylococcus aureus [5]) was 4 µg/mL (≈ 9.58 µM) and the MIC (Staphylococcus aureus [6]) was > 16 µg/mL. It also gave an MIC (Enterococcus faecalis [7]) of 16 µg/mL (≈ 38.3 µM), an MIC (Streptococcus pneumoniae) of 2 µg/mL (≈ 4.79 µM) and an MIC [8] of 16 µg/mL (≈ 38.3 µM). The MIC (Pseudomonas aeruginosa) was > 16 µg/mL, the MIC (Enterococcus faecalis [9]) was > 16 µg/mL and the MIC (Escherichia coli) was 0.25 µg/mL (≈ 0.599 µM). The MIC (Staphylococcus aureus [10]) was 8 µg/mL (≈ 19.2 µM).
`COc1c(N2CCc3sccc3C2)c(F)c([N+](=O)[O-])c2c(=O)c(C(=O)O)cn(C3CC3)c12` showed an MIC (Bacillus subtilis) of 0.25 µg/mL (≈ 0.544 µM), an MIC (Staphylococcus aureus [3]) of 8 µg/mL (≈ 17.4 µM) and an MIC [8] of 2 µg/mL (≈ 4.35 µM). The MIC (Pseudomonas aeruginosa) was > 16 µg/mL and the MIC (Escherichia coli) was 16 µg/mL (≈ 34.8 µM).
With `O=C(O)c1cn(C2CC2)c2cc(N3CCNCC3)c(F)cc2c1=O` [CIPROFLOXACIN] the MIC (Staphylococcus aureus [1]) was 0.5 µg/mL (≈ 1.51 µM), the MIC (Enterococcus faecium) was > 16 µg/mL and the MIC (Staphylococcus aureus [2]) was > 16 µg/mL. For the same compound, the MIC (Bacillus subtilis) was ≤ 0.12 µg/mL, the MIC (Staphylococcus aureus [3]) was 1 µg/mL (≈ 3.02 µM) and the MIC (Enterococcus faecalis [4]) was 1 µg/mL (≈ 3.02 µM). For the same compound, the MIC (Klebsiella pneumoniae) was ≤ 0.12 µg/mL, the MIC (Staphylococcus aureus [5]) was 0.25 µg/mL (≈ 0.754 µM) and the MIC (Staphylococcus aureus [6]) was > 16 µg/mL. For the same compound, the MIC (Enterococcus faecalis [7]) was 1 µg/mL (≈ 3.02 µM), the MIC (Streptococcus pneumoniae) was 0.25 µg/mL (≈ 0.754 µM) and the MIC [8] was ≤ 0.12 µg/mL. The MIC (Enterococcus faecalis [9]) was 2 µg/mL (≈ 6.04 µM), the MIC (Escherichia coli) was ≤ 0.12 µg/mL and the MIC (Staphylococcus aureus [10]) was 1 µg/mL (≈ 3.02 µM).
With `O=C(O)c1cn(C2CC2)c2cc(N3CCc4sccc4C3)c(F)cc2c1=O` the MIC (Staphylococcus aureus [1]) was 1 µg/mL (≈ 2.6 µM), the MIC (Enterococcus faecium) was > 16 µg/mL and the MIC (Staphylococcus aureus [2]) was > 16 µg/mL. For the same compound, the MIC (Bacillus subtilis) was ≤ 0.12 µg/mL, the MIC (Staphylococcus aureus [3]) was 4 µg/mL (≈ 10.4 µM) and the MIC (Enterococcus faecalis [4]) was 16 µg/mL (≈ 41.6 µM). For the same compound, the MIC (Klebsiella pneumoniae) was ≤ 0.12 µg/mL, the MIC (Staphylococcus aureus [5]) was 1 µg/mL (≈ 2.6 µM) and the MIC (Staphylococcus aureus [6]) was > 16 µg/mL. The MIC (Enterococcus faecalis [7]) was 4 µg/mL (≈ 10.4 µM), the MIC (Streptococcus pneumoniae) was 0.25 µg/mL (≈ 0.65 µM) and the MIC [8] was 8 µg/mL (≈ 20.8 µM). For the same compound, the MIC (Pseudomonas aeruginosa) was > 16 µg/mL, the MIC (Escherichia coli) was 0.25 µg/mL (≈ 0.65 µM) and the MIC (Staphylococcus aureus [10]) was 4 µg/mL (≈ 10.4 µM).
With `COc1c(N2CCc3sc([N+](=O)[O-])cc3C2)c(F)cc2c(=O)c(C(=O)O)cn(C3CC3)c12` the MIC (Staphylococcus aureus [1]) was 8 µg/mL (≈ 17.4 µM), the MIC (Enterococcus faecium) was > 16 µg/mL and the MIC (Staphylococcus aureus [2]) was 16 µg/mL (≈ 34.8 µM). For the same compound, the MIC (Bacillus subtilis) was ≤ 0.12 µg/mL, the MIC (Staphylococcus aureus [3]) was ≤ 0.12 µg/mL and the MIC (Enterococcus faecalis [4]) was > 16 µg/mL. The MIC (Klebsiella pneumoniae) was 0.25 µg/mL (≈ 0.544 µM), the MIC (Staphylococcus aureus [5]) was 4 µg/mL (≈ 8.71 µM) and the MIC (Staphylococcus aureus [6]) was > 16 µg/mL. The MIC (Enterococcus faecalis [7]) was 16 µg/mL (≈ 34.8 µM), the MIC (Streptococcus pneumoniae) was 0.5 µg/mL (≈ 1.09 µM) and the MIC [8] was 4 µg/mL (≈ 8.71 µM). The MIC (Pseudomonas aeruginosa) was 1 µg/mL (≈ 2.18 µM), the MIC (Enterococcus faecalis [9]) was ≤ 0.12 µg/mL and the MIC (Escherichia coli) was 0.5 µg/mL (≈ 1.09 µM). It also gave an MIC (Staphylococcus aureus [10]) of 4 µg/mL (≈ 8.71 µM).
For `COc1c(N2CCc3sccc3C2)c(F)cc2c(=O)c(C(=O)O)cn(C3CC3)c12`, the MIC (Staphylococcus aureus [1]) was 0.25 µg/mL (≈ 0.603 µM), the MIC (Enterococcus faecium) was 16 µg/mL (≈ 38.6 µM) and the MIC (Staphylococcus aureus [2]) was 2 µg/mL (≈ 4.83 µM). The MIC (Bacillus subtilis) was ≤ 0.12 µg/mL, the MIC (Staphylococcus aureus [3]) was ≤ 0.12 µg/mL and the MIC (Enterococcus faecalis [4]) was 0.25 µg/mL (≈ 0.603 µM). For the same compound, the MIC (Klebsiella pneumoniae) was 0.25 µg/mL (≈ 0.603 µM), the MIC (Staphylococcus aureus [5]) was ≤ 0.125 µg/mL and the MIC (Staphylococcus aureus [6]) was > 16 µg/mL. The MIC (Enterococcus faecalis [7]) was ≤ 0.125 µg/mL, the MIC (Streptococcus pneumoniae) was ≤ 0.125 µg/mL and the MIC [8] was > 16 µg/mL. The MIC (Pseudomonas aeruginosa) was > 16 µg/mL, the MIC (Enterococcus faecalis [9]) was 2 µg/mL (≈ 4.83 µM) and the MIC (Escherichia coli) was ≤ 0.12 µg/mL. For the same compound, the MIC (Staphylococcus aureus [10]) was ≤ 0.125 µg/mL.
In the case of `Nc1c(F)c(N2CCc3sc(Br)cc3C2)c(F)c2c1c(=O)c(C(=O)O)cn2C1CC1`, the MIC (Bacillus subtilis) was > 16 µg/mL, the MIC (Klebsiella pneumoniae) was > 16 µg/mL and the MIC [8] was > 16 µg/mL. The MIC (Pseudomonas aeruginosa) was > 16 µg/mL, the MIC (Enterococcus faecalis [9]) was > 16 µg/mL and the MIC (Escherichia coli) was > 16 µg/mL.
`COc1c(N2CCc3sc(C=O)cc3C2)c(F)cc2c(=O)c(C(=O)O)cn(C3CC3)c12` was tested, and the MIC (Staphylococcus aureus [1]) was ≤ 0.25 µg/mL, the MIC (Enterococcus faecium) was > 16 µg/mL and the MIC (Staphylococcus aureus [2]) was 0.5 µg/mL (≈ 1.13 µM). The MIC (Bacillus subtilis) was ≤ 0.12 µg/mL, the MIC (Staphylococcus aureus [3]) was ≤ 0.12 µg/mL and the MIC (Enterococcus faecalis [4]) was 2 µg/mL (≈ 4.52 µM). For the same compound, the MIC (Klebsiella pneumoniae) was ≤ 0.12 µg/mL, the MIC (Staphylococcus aureus [5]) was ≤ 0.125 µg/mL and the MIC (Staphylococcus aureus [6]) was ≤ 0.12 µg/mL. The MIC (Enterococcus faecalis [7]) was 0.25 µg/mL (≈ 0.565 µM), the MIC (Streptococcus pneumoniae) was ≤ 0.12 µg/mL and the MIC [8] was ≤ 0.12 µg/mL. For the same compound, the MIC (Pseudomonas aeruginosa) was 8 µg/mL (≈ 18.1 µM), the MIC (Enterococcus faecalis [9]) was ≤ 0.12 µg/mL and the MIC (Escherichia coli) was 0.25 µg/mL (≈ 0.565 µM). For the same compound, the MIC (Staphylococcus aureus [10]) was ≤ 0.125 µg/mL.
`COc1c(N2CCc3sc(COC(C)=O)cc3C2)c(F)cc2c(=O)c(C(=O)O)cn(C3CC3)c12` was tested, and the MIC (Staphylococcus aureus [1]) was 2 µg/mL (≈ 4.11 µM), the MIC (Staphylococcus aureus [2]) was 4 µg/mL (≈ 8.22 µM) and the MIC (Bacillus subtilis) was ≤ 0.12 µg/mL. For the same compound, the MIC (Staphylococcus aureus [3]) was 0.25 µg/mL (≈ 0.514 µM), the MIC (Klebsiella pneumoniae) was 2 µg/mL (≈ 4.11 µM) and the MIC (Staphylococcus aureus [5]) was 1 µg/mL (≈ 2.06 µM). For the same compound, the MIC (Staphylococcus aureus [6]) was 2 µg/mL (≈ 4.11 µM), the MIC (Enterococcus faecalis [7]) was 1 µg/mL (≈ 2.06 µM) and the MIC (Streptococcus pneumoniae) was ≤ 0.12 µg/mL. The MIC [8] was ≤ 0.12 µg/mL, the MIC (Pseudomonas aeruginosa) was > 16 µg/mL and the MIC (Enterococcus faecalis [9]) was 0.5 µg/mL (≈ 1.03 µM). The MIC (Escherichia coli) was 0.5 µg/mL (≈ 1.03 µM) and the MIC (Staphylococcus aureus [10]) was 4 µg/mL (≈ 8.22 µM).

— ChEMBL document CHEMBL1148855, “Synthesis and antibacterial activity of 4,5,6,7-tetrahydro-thieno[3,2-c]pyridine quinolones” (2007)
